The text below walks through data of ChEMBL document CHEMBL2417552, “Screen of pseudopeptidic inhibitors of human sirtuins 1-3: two lead compounds with antiproliferative effects in cancer cells” (J Med Chem, 2013).

Calls of active or inactive are those of the source. The calls are words filed in the database; no cut-off is given here.

Data set [1] concerns MCF7. The experiment in a line: Cytotoxicity against human MCF7 cells at 50 uM by LDH assay. The class given is functional, cell-based.
The test system of data set [2] is MCF7. As to the kind of experiment: Effect on alpha-tubulin acetylation in human MCF7 cells at 50 uM after 6 to 18 hrs by Western blotting analysis. The class given is functional, cell-based. The essentials:
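MCF-7 cells seeded 24 h ahead, treated for 6 or 18 h, then lysed in M-PER. Lysates run on SDS-PAGE, transferred to nitrocellulose and probed with mouse monoclonal anti-acetylated α-tubulin and anti-total α-tubulin. Detection with peroxidase anti-mouse secondary and ECL Plus.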

Data set [3] deals with T1, NAD-dependent protein deacetylase sirtuin-1 (Homo sapiens) (UniProt Q96EB6).
T1 sequence (whole entry): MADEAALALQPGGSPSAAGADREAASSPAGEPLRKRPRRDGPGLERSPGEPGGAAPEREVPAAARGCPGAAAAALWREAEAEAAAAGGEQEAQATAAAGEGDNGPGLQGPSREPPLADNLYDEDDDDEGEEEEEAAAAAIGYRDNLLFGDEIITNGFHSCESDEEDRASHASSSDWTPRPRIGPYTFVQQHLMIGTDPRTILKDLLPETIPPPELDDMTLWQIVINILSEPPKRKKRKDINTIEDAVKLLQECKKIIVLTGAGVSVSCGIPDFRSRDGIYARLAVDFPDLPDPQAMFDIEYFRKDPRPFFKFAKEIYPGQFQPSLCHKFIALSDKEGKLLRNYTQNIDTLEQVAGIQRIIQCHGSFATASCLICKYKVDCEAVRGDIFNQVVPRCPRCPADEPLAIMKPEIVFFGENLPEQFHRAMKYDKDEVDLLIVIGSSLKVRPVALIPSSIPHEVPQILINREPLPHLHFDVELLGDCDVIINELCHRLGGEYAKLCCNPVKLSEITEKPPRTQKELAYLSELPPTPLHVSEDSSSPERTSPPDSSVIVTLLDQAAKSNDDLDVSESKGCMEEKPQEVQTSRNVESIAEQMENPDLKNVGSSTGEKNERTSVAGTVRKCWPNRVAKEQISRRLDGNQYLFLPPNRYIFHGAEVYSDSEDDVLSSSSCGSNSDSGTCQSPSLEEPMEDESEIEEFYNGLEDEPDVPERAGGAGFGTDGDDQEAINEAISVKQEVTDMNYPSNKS
As to the kind of experiment: Inhibition of SIRT1 in etoposide-induced human MCF7 cells assessed as increase in p53 acetylation at Lys382 at 50 uM after 5 hrs by Western blotting analysis. The class given is cell-based. The essentials: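 MCF-7 cells seeded 24 h ahead, then given 50 μM compound and 100 μM etoposide together for 5 h before harvest. Acetylated p53 detected by Western blot; run once per compound.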
In general terms: In western blotting, separated proteins are transferred to a membrane and probed.

Data set [4] has as its system A549. The experiment in a line: Growth inhibition of human A549 cells up to 200 uM after 48 hrs by sulforhodamine B assay. The class given is functional, cell-based. For orientation: The SRB assay estimates cell density from bound dye.
A short description of data set [5]: Cytotoxicity against human ARPE19 cells at 20 uM by LDH assay. The format is cell-based. Particulars: arpe-19, 20 µM.
Data set [6] is described as follows: Cytotoxicity against human SH-SY5Y cells at 20 uM by LDH assay. The format is cell-based.
For data set [7], the target named is T1, NAD-dependent protein deacetylase sirtuin-1 (Homo sapiens). As to the kind of experiment: Inhibition of SIRT1 in etoposide-induced human SH-SY5Y cells assessed as increase in p53 acetylation at Lys382 at 20 uM after 5 hrs by Western blotting analysis. The class given is cell-based. The essentials:
(§1)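 ARPE-19 or SH-SY5Y cells seeded 24 h ahead, then given 20 μM compound and 100 μM etoposide together for 5 h before harvest. Acetylated p53 detected by Western blot. Mean ± SEM of 2 independent experiments.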

Data set [8] shares this target. As to the kind of experiment: Inhibition of SIRT1 in etoposide-induced human ARPE19 cells assessed as increase in p53 acetylation at Lys382 at 20 uM after 5 hrs by Western blotting analysis. The class given is cell-based. The essentials:
as §1

The target of data set [9] is T2, NAD-dependent protein deacetylase sirtuin-3, mitochondrial (Homo sapiens, UniProt Q9NTG7).
T2 sequence (Q9NTG7 whole entry): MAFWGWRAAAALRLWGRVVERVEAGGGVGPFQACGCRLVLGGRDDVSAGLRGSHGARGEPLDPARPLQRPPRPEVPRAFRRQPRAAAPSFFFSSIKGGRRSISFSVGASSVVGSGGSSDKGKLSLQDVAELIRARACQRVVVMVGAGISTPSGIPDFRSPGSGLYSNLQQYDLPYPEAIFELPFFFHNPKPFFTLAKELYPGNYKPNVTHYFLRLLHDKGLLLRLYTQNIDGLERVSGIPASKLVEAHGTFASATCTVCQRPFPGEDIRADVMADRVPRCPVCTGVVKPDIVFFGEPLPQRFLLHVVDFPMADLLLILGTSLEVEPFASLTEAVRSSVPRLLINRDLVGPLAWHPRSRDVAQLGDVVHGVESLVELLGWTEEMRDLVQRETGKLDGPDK
The experiment in a line: Inhibition of human recombinant His-tagged SIRT3 using KI179 as substrate preincubated for 5 mins followed by enzyme addition measured after 1 hr by fluorescence assay.

The target in data set [10] is T3, NAD-dependent protein deacetylase sirtuin-2 (Homo sapiens, UniProt Q8IXJ6).
T3 sequence (Q8IXJ6 whole entry): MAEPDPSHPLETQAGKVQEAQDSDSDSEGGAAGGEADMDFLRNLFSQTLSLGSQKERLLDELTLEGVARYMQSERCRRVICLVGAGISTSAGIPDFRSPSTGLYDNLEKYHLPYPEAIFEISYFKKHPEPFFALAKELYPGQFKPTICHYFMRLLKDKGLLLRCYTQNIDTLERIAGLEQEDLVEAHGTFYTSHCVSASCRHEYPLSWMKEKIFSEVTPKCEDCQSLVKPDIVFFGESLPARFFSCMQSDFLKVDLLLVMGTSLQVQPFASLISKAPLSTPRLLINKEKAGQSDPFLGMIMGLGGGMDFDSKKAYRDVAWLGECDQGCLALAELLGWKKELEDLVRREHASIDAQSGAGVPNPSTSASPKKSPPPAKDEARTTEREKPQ
As to the kind of experiment: Inhibition of human recombinant GST-tagged SIRT2 using KI179 as substrate preincubated for 5 mins followed by enzyme addition measured after 1 hr by fluorescence assay. The procedure, abridged:
(§2)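 Fluor de Lys deacetylation assay. […] Mix preincubated 5 min at room temperature, started with enzyme, run 1 h at 37°C. Developer with 2 mM nicotinamide then added for 45 min at 37°C before fluorescence reading.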

Data set [11] addresses T4, NAD-dependent protein deacetylase sirtuin-1 (Homo sapiens, UniProt Q96EB6).
T4 sequence (Q96EB6 whole entry): T1 sequence (whole entry)
The experiment in a line: Inhibition of human recombinant GST-tagged SIRT1 using KI177 as substrate preincubated for 5 mins followed by enzyme addition measured after 1 hr by fluorescence assay. The procedure, abridged: as §2

The target of data set [12] is T5, NAD-dependent protein deacetylase sirtuin-2 (Homo sapiens) (UniProt Q8IXJ6).
T5 sequence (whole entry): T3 sequence (Q8IXJ6 whole entry)
As to the kind of experiment: Inhibition of human recombinant GST-tagged SIRT2 using KI179 as substrate at 50 uM preincubated for 5 mins followed by enzyme addition measured after 1 hr by fluorescence assay relative to control. The procedure, abridged: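 Recombinant GST-SIRT2, Fluor de Lys assay in SIRT assay buffer. Acetylated peptide KI179 at 0.7 Km (Km 198 µM) and NAD+ at 0.9 Km (reported Km 547 µM). Buffer, substrate, NAD+ and compound in DMSO preincubated 5 min at room temperature. Enzyme added to start; 1 h at 37 °C. Developer with 2 mM nicotinamide added; 45 min at 37 °C; fluorescence read. Mean ± SD, ≥3 experiments.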

The target in data set [13] is T6, NAD-dependent protein deacetylase sirtuin-3, mitochondrial (Homo sapiens) (UniProt Q9NTG7).
T6 sequence (whole entry): T2 sequence (Q9NTG7 whole entry)
Particulars: at 50 µM.

Data set [14] addresses T1, NAD-dependent protein deacetylase sirtuin-1 (Homo sapiens). Particulars: at 50 µM.
The test system of data set [15] is MCF7. As to the kind of experiment: Growth inhibition of human MCF7 cells up to 200 uM after 72 hrs by sulforhodamine B assay.
Data set [16] concerns MCF7. The experiment in a line: Cytotoxicity against human MCF7 cells assessed as cell death at 100 uM after 18 hrs by propidium iodide staining-based FACS flow cytometric analysis. The class given is functional. Background: A flow cytometer gives signals particle by particle.
For data set [17], the system named is A549. The experiment in a line: Cytotoxicity against human A549 cells assessed as cell death at 100 uM after 18 hrs by propidium iodide staining-based FACS flow cytometric analysis. The format is functional.
For data set [18], the system named is MCF7. The experiment in a line: Cell cycle arrest in human MCF7 cells assessed as accumulation at S phase at 100 uM after 18 hrs by propidium iodide staining-based FACS flow cytometric analysis (reference value: 12.6%). The format is functional.
Data set [19] deals with MCF7. The experiment in a line: Cell cycle arrest in human MCF7 cells assessed as accumulation at G2 phase at 100 uM after 18 hrs by propidium iodide staining-based FACS flow cytometric analysis (reference value: 14.7%). The class given is functional.
The subject of data set [20] is MCF7. The experiment in a line: Cell cycle arrest in human MCF7 cells assessed as accumulation at G1 phase at 100 uM after 18 hrs by propidium iodide staining-based FACS flow cytometric analysis (reference value: 67.6%). The class given is functional.
Data set [21] concerns A549. As to the kind of experiment: Cell cycle arrest in human A549 cells assessed as accumulation at S phase at 100 uM after 18 hrs by propidium iodide staining-based FACS flow cytometric analysis (reference value: 17.8%). The format is functional.
For data set [22], the system named is A549. The experiment in a line: Cell cycle arrest in human A549 cells assessed as accumulation at G2 phase at 100 uM after 18 hrs by propidium iodide staining-based FACS flow cytometric analysis (reference value: 19.4%). The format is functional.
In data set [23] the test system is A549. The experiment in a line: Cell cycle arrest in human A549 cells assessed as accumulation at G1 phase at 100 uM after 18 hrs by propidium iodide staining-based FACS flow cytometric analysis (reference value: 62.3%). The format is functional.
Data set [24] concerns A549. The experiment in a line: Growth inhibition of human A549 cells at >= 50 uM after 48 hrs by sulforhodamine B assay. The class given is functional, cell-based.
The subject of data set [25] is MCF7. The experiment in a line: Growth inhibition of human MCF7 cells at >= 50 uM after 72 hrs by sulforhodamine B assay.

The term inhibition denotes the share of the control response that was lost under treatment. What is called IC50 is the concentration that inhibits the measured activity by half. With `CC(=S)NCCCC[C@H](NC(=O)[C@@H]1C[C@@H](O)CN1C(=O)OCc1ccccc1)C(=O)NCC(=O)c1ccccc1`, the result in data set [1] and in data set [2] was inactive. For the same compound, the inhibition result in data set [3], in [7] and in [8] was “Active” each time. The “growth inhibition (GI)” value in data set [4] and in data set [15] was “inactive” each time. The Activity result in [5] and in [6] was “Non-toxic” each time. Besides, the concentration for half-maximal inhibition (IC50) was 3.89 µM in data set [9], 1.8 µM in data set [10] and 0.24 µM in data set [11]. Besides, the inhibition was determined as 96% in data set [12], 90% in data set [13] and 99% in data set [14].
As for `COc1ccc2[nH]cc(CCNC(=O)[C@H](CCCCNC(C)=S)NC(=O)OCc3ccccc3)c2c1`, the result in data set [16], in data set [17], in data set [1] and in data set [2] was inactive. Moreover, the Activity in data set [18] is reported as 5.7%; in data set [19], 13.2%; in data set [20] it was 77.4%; in data set [21] it was 3%; in data set [22], 9.9%; in data set [23], 85.7%. In addition, the Activity result in [5] and in [6] was “Non-toxic” in each case. For the same compound, the inhibition entry in data set [3], in [7] and in data set [8] was “Active” each time. The “growth inhibition (GI)” value in data set [24] and in [25] was “Active” in each case. Besides, the IC50 in data set [10] is 25.8 µM; in data set [11], 5.98 µM. Further, the inhibition in [12] amounted to 66%; in data set [14], 88%.
